This passage reports cytotoxicity, T/C and Average survived results from ChEMBL document CHEMBL1122945, “Synthesis and antitumor activity of a series of ftorafur analogues: the effect of varying electronegativity at the 1'-position” (J Med Chem, 1985).

Data set [1] can be described thus: Evaluated in vitro for the Cytotoxic activity in the L1210 cell culture screen at 100 uM Maximum cell kill in a 72-h period. As to conditions: mouse, L1210 cells; read-out: Inhibition. Type of data set: cell-based. The method, boiled down:
(§1)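 Compounds were suspended or dissolved in sterile 5 mM phosphate-buffered saline, sonicated 3 min, then serially diluted. L1210 cells were kept in suspension culture in RPMI-1640 with 10% fetal calf serum, penicillin and streptomycin at 37 °C, 98% humidity, 5% CO2. Exponentially growing cells (4 × 10^5 cells/mL) were exposed to compound. Read-out was percent inhibition versus control at maximum cell kill within 72 h, N = 9.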

Data set [2] in a line: Evaluated in vitro for the Cytotoxic activity in the L1210 cell culture screen at 1 uM Maximum cell kill in a 72-h period. The note with it: mouse, L1210 cells; read-out: Inhibition. In kind it is cell-based. The method, boiled down:
as §1

Data set [3] relates to P388. The data set can be described thus: Evaluated for the antitumor activity in the P388 lymphocytic leukemia in female CDF1 mice injected intraperitoneally with 10 E-6 tumor cells dosed for 9 days at 20 mg/kg; no significant activity. Type of data set: functional, Mus musculus. The note with it: route intraperitoneal. The method, boiled down:
(§2)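 P388 leukaemia screen run to NIH protocol in female CDF1 mice (~25 g). 1 × 10^6 cells were given ip on day 0, and compounds were dosed on days 1–9. Six mice per group, with 5-FU and fluorodeoxyuridine as positive internal standards. T/C values were calculated, and T/C above 125% counted as significant activity.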

A short description of data set [4]: Evaluated in vitro for the Cytotoxic activity in the L1210 cell culture screen at 10 uM Maximum cell kill in a 72-h period. Type of data set: cell-based. The note with it: mouse, L1210 cells; read-out: Inhibition. The procedure, abridged:
as §1

For data set [5], the system named is P388. Put plainly: Average days survival of female CDF1 mice bearing lymphocytic leukemia, when 10 E-6 tumor cells were injected intraperitoneally, dosed for 9 days at 20 mg/kg. Type of data set: functional, Mus musculus. The note with it: route intraperitoneal. The method, boiled down: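 P388 lymphocytic leukemia screen per NIH protocol in female CDF1 mice (~25 g), six per group. 1 × 10^6 cells injected ip on day 0. Compound given at 20 mg/kg on days 1–9. Survival of treated mice recorded and T/C calculated, with T/C above 125% taken as significant. 5-FU and fluorodeoxyuridine served as positive internal standards.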

For data set [6], the system named is P388. The data set can be described thus: Evaluated for the antitumor activity in the P388 lymphocytic leukemia in female CDF1 mice injected intraperitoneally with 10 E-6 tumor cells dosed for 9 days at 20 mg/kg. In kind it is functional, Mus musculus. The note with it: route intraperitoneal. The procedure, abridged:
as §2

Data set [7] concerns P388. Put plainly: Evaluated for the antitumor activity in the P388 lymphocytic leukemia in female CDF1 mice injected intraperitoneally with 10 E-6 tumor cells dosed for 9 days at 20 mg/kg;. In kind it is functional, Mus musculus. The note with it: route intraperitoneal. The procedure, abridged: as §2
A short description of data set [8]: Evaluated in vitro for the Cytotoxic activity in the L1210 cell culture screen at 100 uM Maximum cell kill in a 72-h period r. In kind it is cell-based. The note with it: mouse, L1210 cells; read-out: Inhibition. The method, boiled down: as §1

Each structure is given as a SMILES string.

The term T/C denotes the ratio of treated to control. Regarding `O=c1[nH]c(=O)n(C2CCCS2(=O)=O)cc1F` (configuration not stated), the cytotoxicity at 72 h, 100 µM in data set [1] is 92%. Further, the cytotoxicity at 72 h, 1 µM in data set [2] stood at 59.2%. The molecule also showed a T/C in the data set with P388 [3] of 119%. In addition, in data set [4], the cytotoxicity at 72 h, 10 µM is 85%. Moreover, in the data set on P388 [5], the Average survived was 12.17 days.

Regarding `O=c1[nH]c(=O)n(C2CCCS2)cc1F` (configuration not stated), the cytotoxicity at 72 h, 100 µM in data set [1] turned out to be 68.5%. Moreover, in data set [2], the cytotoxicity at 72 h, 1 µM was 16.9%. Besides, in data set [4], the cytotoxicity at 72 h, 10 µM worked out at 52.5%. Further, the T/C in the data set with P388 [6] came to 100%. Moreover, the Average survived in the data set on P388 [5] is 10.17 days.

Turning to `O=c1[nH]c(=O)n(C2CCC[S+]2[O-])cc1F` (configuration not stated), the cytotoxicity at 72 h, 100 µM in data set [1] worked out at 84.5%. In data set [2], the cytotoxicity at 72 h, 1 µM was determined as 64.9%. Moreover, the cytotoxicity at 72 h, 10 µM in data set [4] amounted to 82.9%. This molecule also yielded a T/C in the data set with P388 [6] of 143%. Moreover, in the data set on P388 [5], the Average survived is 14.5 days.

With `O=C1CCCC1n1cc(F)c(=O)[nH]c1=O` (configuration not stated), the cytotoxicity at 72 h, 100 µM in data set [1] was determined as 65.5%. In addition, in data set [2], the cytotoxicity at 72 h, 1 µM turned out to be 40%. Further, the cytotoxicity at 72 h, 10 µM in data set [4] worked out at 49.1%. This molecule came in with an Average survived with P388 [5] of 10.5 days. This molecule returned a T/C in the data set on P388 [7] of 103%.

`O=c1[nH]c(=O)n([C@H]2C[C@H](O)[C@@H](CO)O2)cc1F` [FLOXURIDINE] returned a T/C in the data set on P388 [6] of 149%. In the data set on P388 [5], this molecule yielded an Average survived of 15.17 days.

Regarding `O=c1[nH]cc(F)c(=O)[nH]1` [FLUOROURACIL], in data set [1], the cytotoxicity at 72 h, 100 µM turned out to be 90.3%. Moreover, in data set [2], the cytotoxicity at 72 h, 1 µM was found to be 79.8%. Also, in data set [4], the cytotoxicity at 72 h, 10 µM came to 81.2%. The molecule also had a T/C in the data set with P388 [6] of 173%. The Average survived in the data set with P388 [5] came to 17.6 days.

As to `O=c1[nH]c(=O)n(C2CCCO2)cc1F` (configuration not stated) [TEGAFUR], the cytotoxicity at 72 h, 1 µM in data set [2] was 17.2%. In addition, the cytotoxicity at 72 h, 100 µM in data set [8] came to 81.8%. Besides, the cytotoxicity at 72 h, 10 µM in data set [4] stood at 67.5%. Further, the T/C in the data set on P388 [6] was 98%. Also, the Average survived in the data set on P388 [5] turned out to be 10 days.
